Measured values as given in ChEMBL document CHEMBL4373651, “Indole compounds with N-ethyl morpholine moieties as CB2 receptor agonists for anti-inflammatory management of pain: synthesis and biological evaluation” (Medchemcomm, 2019).
Calls of active or inactive are those of the source.

Assays:
Rattus norvegicus [1] = experiment: (§1) Antiinflammatory hyperalgesic activity against complete freund's adjuvant-induced mechanical hyperalgesic Sprague-Dawley rat model assessed as paw withdraw latency at 0.0025 to 10 mg/kg, ip pretreated with CFA for 24 hrs followed by compound administration and measured at 24 hrs by analgesiometer analysis; type: functional, organism-based
How it was run: (§2)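 Male Sprague-Dawley rats, 180–200 g. Baseline mechanical paw withdrawal threshold taken with analgesiometer pressure on left hind paw, cut-off 250 g, endpoint complete withdrawal. Intraplantar 50% CFA (50 µL in 0.9% saline) under isoflurane. At 24 h, pre-drug threshold, then single i.p. dose of 0.0025–10 mg kg-1, antagonist combination or vehicle (2 mL kg-1). Thresholds read 1–24 h after dosing. % reversal = (post − pre)/(baseline − pre) × 100.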

Rattus norvegicus [2] = experiment: (§3) Antiinflammatory hyperalgesic activity against complete freund's adjuvant-induced mechanical hyperalgesic Sprague-Dawley rat model assessed as reduction in IL-1 beta production in paw skin at 0.1 mg/kg, ip pretreated with CFA for 24 hrs followed by compound administration and measured after 1 hr by ELISA; type: functional, organism-based
How it was run: (§4)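 Male Sprague-Dawley rats, 180–200 g, isoflurane anaesthesia. Left hind paw given intraplantar 50% CFA (50 µL in 0.9% saline), or saline. At 24 h, single i.p. dose of drug, antagonist, combination or vehicle (2 mL kg-1). 1 h after dosing, paw skin taken and homogenised in ice-cold buffer with protease inhibitor, then centrifuged. IL-1β, IL-6 and TNF-α in supernatant by ELISA. n = 6, one-way ANOVA with Tukey test.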

Rattus norvegicus [3] = experiment: as §3, with “TNF-alpha” for “IL-1 beta”; type: functional, organism-based; how it was run: as §4
Rattus norvegicus [4] = experiment: as §1, with “at” for “at 0.0025 to”, “compound and 1 mg/kg CB2 receptor antagonist, SR144528” for “compound”, “administration” for “administration and measured at 24 hrs”; type: functional, organism-based; how it was run: as §2
Rattus norvegicus [5] = experiment: Antiinflammatory hyperalgesic activity against ip dosed complete freund's adjuvant-induced mechanical hyperalgesic Sprague-Dawley rat model assessed as increase in […] pretreated with CFA for 24 hrs followed by compound administration and measured at 1 hr by analgesiometer analysis; type: functional; how it was run: as §2
Rattus norvegicus [6] = experiment: (§5) Antiinflammatory hyperalgesic activity against complete freund's adjuvant-induced mechanical hyperalgesic Sprague-Dawley rat model assessed as reduction in IL-6 production in paw skin at 0.1 mg/kg, ip pretreated with CFA for 24 hrs followed by compound administration and measured after 1 hr by ELISA; type: functional, organism-based; how it was run: as §4
Rattus norvegicus [7] = experiment: as §3, with “decrease” for “reduction”, “10” for “0.1”, “compound and 0.5 mg/kg CB1 receptor antagonist, AM281” for “compound”; type: functional, organism-based; how it was run: as §4
[8] = Selectivity ratio of EC50 for human CB1 receptor expressed in CHO cells coexpressing Galpha16 to EC50 for human CB2 receptor expressed in CHO cells coexpressing Galpha16
How it was run: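 Ratio of EC50 values from the CB1 and CB2 cAMP assays in CHO-Gα16 cells: 30 min compound exposure at 37 °C with 1 mM IBMX and forskolin, chemiluminescent cAMP read-out, triplicates.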

Rattus norvegicus [9] = experiment: as §3, with “decrease” for “reduction”, “10” for “0.1”, “ELISA relative to control” for “ELISA”; type: functional; how it was run: as §4
Rattus norvegicus [10] = experiment: as §5, with “decrease” for “reduction”, “10” for “0.1”, “ELISA relative to control” for “ELISA”; type: functional; how it was run: as §4
Rattus norvegicus [11] = experiment: as §5, with “decrease” for “reduction”, “TNF alpha” for “IL-6”, “10” for “0.1”, “ELISA relative to control” for “ELISA”; type: functional; how it was run: as §4
Rattus norvegicus [12] = experiment: as §5, with “decrease” for “reduction”, “TNF-alpha” for “IL-6”, “10” for “0.1”, “compound and 0.5 mg/kg CB1 receptor antagonist, AM281” for “compound”; type: functional, organism-based; how it was run: as §4
Rattus norvegicus [13] = experiment: Antiinflammatory hyperalgesic activity against ip dosed complete freund's adjuvant-induced mechanical hyperalgesic Sprague-Dawley rat model assessed as decrease in IL-1 beta production in paw skin pretreated with CFA for 24 hrs followed by compound administration and measured after 1 hr by ELISA; type: functional, organism-based; how it was run: as §4
Cannabinoid receptor 1 = Cannabinoid receptor 1 (Homo sapiens, UniProt P21554); experiment: Agonist activity at human CB1 receptor expressed in CHO cells coexpressing Galpha16 assessed as reduction in forsklin-induced cAMP production incubated for 30 mins by cAMP Hunter assay based […] analysis; type: cell-based; details: read-out: EC50
How it was run: (§6)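 CHO cells expressing human CB1 or CB2 with Gα16, seeded overnight at 37 °C. Test compounds in stimulation buffer with 1 mM IBMX, 0.25% BSA and forskolin, 30 min at 37 °C. Cells lysed, cAMP read by enzyme fragment complementation chemiluminescence kit. Triplicate per dilution. Efficacy relative to CP-55940 reference run twice per plate. EC50 from means.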

Rattus norvegicus [14] = experiment: as §5, with “TNF-alpha” for “IL-6”, “10” for “0.1”, “compound and 1 mg/kg CB2 receptor antagonist, SR144528” for “compound”; type: functional, organism-based; how it was run: as §4
Rattus norvegicus [15] = experiment: as §5, with “decrease” for “reduction”, “10” for “0.1”, “compound and 0.5 mg/kg CB1 receptor antagonist, AM281” for “compound”; type: functional, organism-based; how it was run: as §4
Cannabinoid receptor 2 = Cannabinoid receptor 2 (Homo sapiens, UniProt P34972); experiment: Agonist activity at human CB2 receptor expressed in CHO cells coexpressing Galpha16 assessed as reduction in forsklin-induced cAMP production incubated for 30 mins by cAMP Hunter assay based […] analysis; type: functional, cell-based; details: read-out: EC50; how it was run: as §6
Rattus norvegicus [16] = experiment: Antiinflammatory hyperalgesic activity against ip dosed complete freund's adjuvant-induced mechanical hyperalgesic Sprague-Dawley rat model assessed as decrease in TNF-alpha production in paw skin pretreated with CFA for 24 hrs followed by compound administration and measured after 1 hr by ELISA; type: functional, organism-based; how it was run: as §4
Rattus norvegicus [17] = experiment: as §5, with “10” for “0.1”, “compound and 1 mg/kg CB2 receptor antagonist, SR144528” for “compound”; type: functional, organism-based; how it was run: as §4
Rattus norvegicus [18] = experiment: as §3, with “10” for “0.1”, “compound and 1 mg/kg CB2 receptor antagonist, SR144528” for “compound”; type: functional, organism-based; how it was run: as §4
Rattus norvegicus [19] = experiment: Antiinflammatory hyperalgesic activity against ip dosed complete freund's adjuvant-induced mechanical hyperalgesic Sprague-Dawley rat model assessed as decrease in IL-6 production in paw skin pretreated with CFA for 24 hrs followed by compound administration and measured after 1 hr by ELISA; type: functional, organism-based; how it was run: as §4
Rattus norvegicus [20] = experiment: as §1, with “assessed as increase in paw withdraw” for “assessed as paw withdraw”, “measured at 1 hr to 12 hrs by” for “measured at 24 hrs by”; type: functional, organism-based; how it was run: as §2
Rattus norvegicus [21] = experiment: Antiinflammatory hyperalgesic activity against complete freund's adjuvant-induced mechanical hyperalgesic Sprague-Dawley rat model assessed as increase in paw withdraw latency at 10 mg/kg, ip pretreated with CFA for 24 hrs followed by compound and 0.5 mg/kg CB1 receptor antagonist, AM281 administration by analgesiometer analysis; type: functional, organism-based; how it was run: as §2

Cannabinoid receptor 2, sequence (P34972 whole entry): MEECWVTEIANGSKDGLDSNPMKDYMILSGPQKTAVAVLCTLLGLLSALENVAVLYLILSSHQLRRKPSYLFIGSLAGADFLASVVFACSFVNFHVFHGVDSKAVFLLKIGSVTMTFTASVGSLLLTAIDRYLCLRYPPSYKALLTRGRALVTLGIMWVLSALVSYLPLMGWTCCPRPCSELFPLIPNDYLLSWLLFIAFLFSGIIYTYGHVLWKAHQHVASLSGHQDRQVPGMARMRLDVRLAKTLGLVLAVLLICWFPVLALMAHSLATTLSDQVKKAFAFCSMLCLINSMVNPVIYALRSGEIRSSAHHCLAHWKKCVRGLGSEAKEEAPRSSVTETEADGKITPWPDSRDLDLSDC
Cannabinoid receptor 1, sequence (P21554 whole entry, the tested form may be a part): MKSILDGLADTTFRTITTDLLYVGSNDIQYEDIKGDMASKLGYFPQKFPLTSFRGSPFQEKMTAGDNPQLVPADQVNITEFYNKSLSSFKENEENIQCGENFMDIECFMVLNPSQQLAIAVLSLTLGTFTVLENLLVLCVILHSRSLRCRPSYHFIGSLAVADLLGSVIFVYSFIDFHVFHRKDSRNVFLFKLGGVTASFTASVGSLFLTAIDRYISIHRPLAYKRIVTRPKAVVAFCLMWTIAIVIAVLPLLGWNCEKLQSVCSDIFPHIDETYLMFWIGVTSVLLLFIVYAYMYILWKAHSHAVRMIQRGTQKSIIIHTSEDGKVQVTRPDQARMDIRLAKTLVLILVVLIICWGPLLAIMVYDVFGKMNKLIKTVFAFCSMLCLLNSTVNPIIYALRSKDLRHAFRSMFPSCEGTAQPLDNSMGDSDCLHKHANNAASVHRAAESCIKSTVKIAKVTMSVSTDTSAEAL

For Cc1c(CCN2CCOCC2)c2cc(F)ccc2n1C(=O)c1cccc(Cl)c1Cl, the Activity (Rattus norvegicus [1]) was “inactive”, the Activity (Rattus norvegicus [2]) was “inactive” and the Activity (Rattus norvegicus [3]) was “inactive”. The Activity (Rattus norvegicus [4]) was “inactive”, the Activity (Rattus norvegicus [5]) was “Dose-dependent effect” and the ED50 (Rattus norvegicus [5]) was 1.1 mg/kg. The Activity (Rattus norvegicus [6]) was “inactive”, the inhibition (Rattus norvegicus [7]) was “Active” and the “Ratio EC50” value [8] was greater than 1000. For the same molecule, the “fold change (FC)” value (Rattus norvegicus [9]) was 1.3, the “fold change (FC)” value (Rattus norvegicus [10]) was 1.9 and the “fold change (FC)” value (Rattus norvegicus [11]) was 1.1. The inhibition (Rattus norvegicus [12]) was “Active”, the inhibition (Rattus norvegicus [13]) was “Dose-dependent effect” and the EC50 (Cannabinoid receptor 1) was 29.2 µM. For the same molecule, the Activity (Rattus norvegicus [14]) was “inactive”, the inhibition (Rattus norvegicus [15]) was “Active” and the EC50 (Cannabinoid receptor 2) was 0.0189 µM. For the same molecule, the inhibition (Rattus norvegicus [16]) was “Dose-dependent effect”, the Activity (Rattus norvegicus [17]) was “inactive” and the Activity (Rattus norvegicus [18]) was “inactive”. For the same molecule, the inhibition (Rattus norvegicus [19]) was “Dose-dependent effect”, the Activity (Rattus norvegicus [20]) was “Active” and the Activity (Rattus norvegicus [21]) was “Active”.
